Assay outcomes as filed in PubChem BioAssay.
An excerpt weighted towards active compounds, which were near 2.1% of everything screened.
APJ antagonist – antagonists of human APJ apelin receptor. inhibition, % at 20 µM. AID 2521. 330,000 compounds, 0.32% hits. CHO-K1 APJ beta-arrestin complementation, luminescence;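 active means inhibition above about 40% at 20 µM, limit read from the data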;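 further: cells challenged with 10 nM apelin-13 agonist together with compound; plate controls were apelin-13 plus DMSO wells for no effect and DMSO wells lacking apelin-13 for full effect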
CXCR6 block – CXCR6 (human) receptor inhibition. 360,000 compounds, 0.36% hits. CHO-K1 PathHunter CXCR6 beta-arrestin, luminescence. inhibition, % at 20 µM. O00574; in the data active means inhibition above about 34%, passing the limit was not always enough;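 further: antagonist mode with CXCL16 agonist at 10 nM final; 0% = 10 nM CXCL16 with DMSO and 100% = unstimulated wells without agonist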
Target sequence (O00574 whole entry, looked up): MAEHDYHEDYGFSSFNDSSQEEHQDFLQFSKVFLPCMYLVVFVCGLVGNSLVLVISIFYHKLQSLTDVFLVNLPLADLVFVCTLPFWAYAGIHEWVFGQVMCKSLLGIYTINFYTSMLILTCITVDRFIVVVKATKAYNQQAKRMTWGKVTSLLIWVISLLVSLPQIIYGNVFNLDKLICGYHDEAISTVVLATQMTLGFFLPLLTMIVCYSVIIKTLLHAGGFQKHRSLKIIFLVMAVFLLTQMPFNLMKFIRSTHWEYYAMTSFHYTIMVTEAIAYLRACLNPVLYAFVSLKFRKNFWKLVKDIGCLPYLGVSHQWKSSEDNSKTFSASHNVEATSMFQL
EBI2 block – EBI2 (human) antagonism | 360,000 compounds, 0.81% hits | EBI2 beta-arrestin recruitment, luminescence, 7a,25-OHC stimulated | inhibition, % at 5 µM; in the data active means inhibition above about 38%;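 further: enzyme fragment complementation signal reports receptor beta-arrestin coupling in cells; 0% = agonist plus DMSO wells and 100% = wells without agonist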
Target sequence (P32249 whole entry, looked up, the tested form may be a part): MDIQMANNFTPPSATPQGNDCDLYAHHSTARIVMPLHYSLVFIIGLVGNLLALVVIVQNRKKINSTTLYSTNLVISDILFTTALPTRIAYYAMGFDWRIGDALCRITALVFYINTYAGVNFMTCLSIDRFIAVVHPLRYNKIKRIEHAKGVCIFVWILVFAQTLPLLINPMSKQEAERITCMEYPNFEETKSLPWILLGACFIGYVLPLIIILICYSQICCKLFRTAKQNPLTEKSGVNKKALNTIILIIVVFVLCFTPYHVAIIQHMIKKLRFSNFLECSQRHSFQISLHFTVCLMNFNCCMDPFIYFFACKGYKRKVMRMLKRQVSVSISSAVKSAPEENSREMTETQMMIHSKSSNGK
m5-HT2A agonist – activates the mouse 5-HT2A serotonin receptor; P35363; 360,000 compounds, 0.66% hits; CHO-K1 mHTR2A beta-arrestin complementation, luminescence; percent of 30 µM serotonin response; activation, % at 7.6 µM;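 active means activation above a run cutoff, the mean activation of all tested compounds plus 3 SD, cut at about 14% in these data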;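 further: 0% = plate median of compound wells and 100% = 30 µM serotonin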
APJ agonist – activates the human apelin receptor APJ. CHO-K1 APJ PathHunter beta-arrestin, luminescence; 0% DMSO wells, 100% apelin. activation, % at 20 µM. P35414. AID 2520. 330,000 compounds, 0.11% hits;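 active means activation more than six SD over the plate average, tested at 20 µM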;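 further: 0% = DMSO alone and 100% = apelin-13 at 10 nM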
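Assay system: CHO-K1 cells stably expressing ProLink-tagged human APJ and arrestin–beta-gal acceptor. Compound dosing: 20 µM single point, 1% DMSO. Times: 16-18 h seeding, 90 min dark compound exposure, 60 min detection. Detection: beta-gal luminescence. Evaluation: APJ–arrestin association signal. Controls: negative DMSO alone, positive Apelin-13 at 10 nM.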
CCR6 antag – CCR6 (human) receptor antagonism; P51684; CHO-K1 CCR6 PathHunter beta-arrestin, luminescence, CCL20-stimulated; inhibition, % at 20 µM; 340,000 compounds, 0.49% hits;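 active means compounds whose inhibition of the agonist-driven luminescence signal at 20 µM reaches about 50%, limit read from the data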;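 further: cells stimulated with CCL20 at 14 nM final; plate controls were DMSO with CCL20 for no effect and DMSO without agonist for full effect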
Numbers without * were called inactive; . = not tested or not shown.

SMILES | APJ antagonist | CXCR6 block | EBI2 block | m5-HT2A agonist | APJ agonist | CCR6 antag
COC(=O)c1c(NC(=O)c2nc3ccccc3s2)sc2c1CCN(C(C)=O)C2 | 10.3 | 10.7 | 0.0 | -4.1 | 0.8 | 16.3
O=C(NC(=S)Nc1ccc2oc(-c3cccnc3)nc2c1)c1cccc(Cl)c1 | 20.5 | 32.0 | 16.5 | -5.5 | -0.2 | 53.9*
O=C(NC1CCCCCC1)c1ccc(Cl)c(S(=O)(=O)N2CCOCC2)c1 | -7.6 | -12.8 | 2.5 | 4.1 | -2.4 | 2.2
O=[N+]([O-])c1ccc(NC(=S)NCCc2ccccc2)cc1 | 17.7 | 8.2 | 11.0 | 0.4 | -3.1 | 23.5
O=C1C(Cl)=C(N2CCCCC2)C(=O)C(Cl)=C1c1cnc(N2CCCCC2)s1 | -16.0 | 14.2 | -16.2 | 2.9 | 6.9 | 69.7*
Cc1ccc2nc(C)c(CN3CCN(c4ccc([N+](=O)[O-])cc4Cl)CC3)n2c1 | 17.9 | 5.8 | 46.9* | -9.4 | 2.8 | .
N#Cc1c(/N=C/c2cccs2)sc2c1CCC2 | 6.6 | 6.0 | 6.3 | -4.0 | -7.9 | 24.8
CCN1/C(=c2/s/c(=C3/C(=O)N(c4ccccc4)N=C3C)n(CC)c2=O)C=Cc2ccccc21 | 10.6 | 9.5 | -1.4 | 12.4 | -1.6 | 52.2*
O=[N+]([O-])c1cccc(/C=C2\CCc3cnn(C4CCS(=O)(=O)C4)c32)c1 (centres undefined) | . | -1.5 | 12.1 | 0.5 | . | .
CC(=O)SC(C[N+](=O)[O-])c1cn(C(C)=O)c2ccccc12 (centres undefined) | -1.2 | 54.8* | -7.4 | -4.5 | -6.6 | 75.9*
CC(=O)c1c(N2CCCC2)[nH]c(-c2ccccc2)nc1=S | 19.2 | 17.0 | 6.2 | 0.4 | -4.9 | 25.4
COCCN(CCOC)S(=O)(=O)c1ccc(C(=O)Nc2ccc([N+](=O)[O-])cc2OC)cc1 | -2.0 | -8.0 | 8.2 | 2.9 | -0.9 | 4.5
CNC(=O)c1c(NC(=O)c2nc3ccccc3s2)sc2c1CCC2 | 39.2 | 39.7* | 10.5 | 8.8 | -6.0 | .
Cc1oc2c(c1C(=O)c1ccccc1)C(=O)C(=O)c1ccccc1-2 | -10.8 | 35.5 | -4.0 | 8.8 | 9.4 | 70.7*
CCn1nc([N+](=O)[O-])c(C(C#N)c2nc3cc(C(F)(F)F)ccc3s2)c(Cl)c1=O (centres undefined) | 55.6* | 38.2 | 5.8 | 2.8 | -11.0 | 52.3*
Cc1cccc2c1c1ccc3c(c1n2C)C(=O)C=CC3=O | . | 43.7* | -2.9 | 7.3 | . | 88.9*
Cc1ccc(-c2csc3nc4c5ccccc5c(NCCCN(C)C)nn4c(=O)c23)cc1 | 13.6 | 0.8 | -6.9 | -6.5 | 11.2* | 21.1
Cc1ccc(NC(=O)Nc2nnc(Cc3ccc([N+](=O)[O-])cc3)s2)cc1 | -14.0 | -0.7 | -10.5 | 1.8 | 2.7 | 62.1*
O=C(NCC1CCCO1)c1cc(-c2ccccc2F)no1 (centres undefined) | 11.9 | 5.1 | 1.7 | 0.4 | 2.6 | 6.6
COc1ccc(NC(=O)C2CCCN(C(=O)c3ccc(Cl)cc3)C2)cc1Cl (centres undefined) | 9.9 | -1.5 | 7.6 | -4.0 | -3.0 | 13.8
O=[N+]([O-])c1cccc(/C=N\N=C2c3ccccc3-c3ccccc32)c1O | 54.2* | 43.4* | -4.5 | -1.8 | -9.7 | 69.3*
Cc1ccc(C(=O)N/C(=C\c2ccco2)C(=O)NCCN2CCOCC2)cc1C | -17.0 | -5.2 | 3.5 | -8.4 | -5.7 | 8.1
COc1ccc(C)cc1N=Nc1ccc(O)c2ncccc12 | . | 31.8 | 9.0 | -5.9 | . | 49.5
NS(=O)(=O)c1ccc(NC(=O)COC(=O)COc2ccc3ccccc3c2)cc1 | 2.3 | -3.5 | -9.4 | 17.4* | -0.5 | -0.1
NS(=O)(=O)c1ccc(CCNC(=O)CSc2nc3ccsc3c(=O)n2Cc2ccccn2)cc1 | . | 0.8 | 1.7 | -0.3 | . | .
SMILES | APJ antagonist | CXCR6 block | EBI2 block | m5-HT2A agonist | APJ agonist | CCR6 antag
O=C(/C=C/c1ccncc1)c1ccc(NC(=O)c2ccccc2F)cc1 | . | 39.8 | 14.3 | 0.0 | . | 68.6*
CCOC(=O)c1c(N)sc(N)c1C(=O)OCC | 60.6* | 16.8 | 11.8 | 6.7 | -11.5 | 23.3
COc1cc(S(=O)(=O)NCCCn2ccnc2)ccc1F | -1.8 | -11.7 | -10.9 | 4.9 | -0.3 | 7.7
CC(=O)N1N=C(c2ccncc2)CC1c1ccccc1O (centres undefined) | -3.9 | 8.4 | 1.9 | 3.3 | -0.7 | -13.3
COc1ccc(N2CCN(C(=O)COC(=O)c3ccc(CSC)o3)CC2)cc1 | -13.5 | 4.0 | 5.1 | -4.4 | 0.4 | 0.2
O=C(O)C1OC1(c1ccccc1Cl)c1ccccc1Cl (centres undefined) | . | -3.0 | -2.6 | -0.1 | . | 6.6
CCOC(=O)c1ccc(N=c2sc(C(=O)OC)cc(=O)n2Cc2ccc3c(c2)OCO3)cc1 | 15.3 | 4.9 | 72.7* | -2.5 | -5.5 | 9.9
CCc1nc2c(OCC(=O)c3ccc(F)cc3)cccn2c1N(C)C(=O)c1ccccc1F | . | -4.7 | 2.2 | -1.0 | . | .
CC1=C/C(=C(\c2cc(C)c(O)c(Br)c2)c2ccccc2S(=O)(=O)O)C=C(Br)C1=O | 19.3 | 30.9 | 3.7 | -6.8 | -4.5 | 58.9*
O=C(NNC(=O)c1ccccc1O)c1ccco1 | 17.3 | -4.3 | 0.4 | -4.3 | 0.1 | -7.4
CCOc1ccccc1N1C(=O)CC(Sc2n[nH]c(-c3ccccc3)n2)C1=O (centres undefined) | 3.9 | -8.0 | -11.9 | 3.4 | -1.9 | 70.2*
CCOC(=O)/C(=C\c1cccnc1)C(=O)c1cc(C(C)=O)c(Nc2ccccc2)s1 | 68.8* | 93.2* | 80.9* | -2.6 | -4.6 | 99.5*
COc1ccc2[nH]c(C)c(CCNC(=S)Nc3cccc(C)c3C)c2c1 | 0.3 | 4.0 | 14.2 | 0.0 | -2.4 | 14.7
O=C(CN1C2CCCC1CC(NC(=O)c1ccco1)C2)Nc1ccccc1 (centres undefined) | 19.5 | 1.1 | -11.3 | -2.8 | -2.9 | -2.4
Cc1ccc(-c2csc3nc4c5ccccc5c(NCCCN5CCOCC5)nn4c(=O)c23)cc1 | 11.9 | . | . | . | -2.3 | .
Cc1ccccc1C(=O)NC(=S)Nc1ccc(Oc2ccc(Cl)cc2)cc1 | 35.5 | 24.6 | 21.8 | -6.2 | -6.1 | 52.9*
Cn1c(C(=O)N2CCN(c3ccc(Cl)cc3)CC2)cc2c(=O)[nH]c3ccccc3c21 | -22.0 | -2.3 | 83.1* | -5.5 | 22.8 | -9.7
CCN1C(=O)/C(=C/C=C2\N(CC)c3cc(S(=O)(=O)N(C)C)ccc3N2c2ccccc2)SC1=S | 26.6 | 51.6* | 33.8 | 2.8 | -5.1 | 66.8*
O=c1ccoc2ccccc12 | . | 13.6 | -3.2 | -1.9 | . | .
COC1=C(OC)C(=O)C(Sc2ccc3ccccc3c2)=CC1=O | . | 72.0* | -1.1 | 1.4 | . | .
CCc1ccc(NC(=O)CCNS(=O)(=O)c2cccc3nonc23)cc1 | -0.9 | -3.1 | 3.6 | -2.0 | -2.4 | -20.8
O=[N+]([O-])c1ccc(S(=O)(=O)c2cccc(C(F)(F)F)c2)nc1 | 17.6 | 46.6* | -18.5 | -7.3 | 7.3 | .
